Experimental data: ChEMBL document CHEMBL1155032, “Dendronpholides A-R, cembranoid diterpenes from the chinese soft coral Dendronephthya sp” (J Nat Prod, 2008)
Converted amounts (≈) assume the structure as drawn.

Assay: Cytotoxicity against human […] cells
Format: functional, cell-based
In short: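 In vitro assay on the human gastric cancer line BGC-823, one of a panel of human cancer lines. Viability was read out by the MTT method, following a previously published procedure.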

| SMILES | IC50 |
| --- | --- |
| C=C(C(=O)OC)[C@@H]1CC[C@@](C)(O)[C@@H](O)CC/C(C)=C/C/C=C(\C)[C@@H](O)C1 [DENDRONPHOLIDE C] | 0.05 µg/mL (≈ 0.136 µM) |
| C=C(C(=O)O)[C@@H]1CC[C@@](C)(O)[C@@H]2CC[C@@](C)(O2)[C@@H](O)CC[C@](C)(O)[C@H](OC(C)=O)C1 [DENDRONPHOLIDE J] | 0.2 µg/mL (≈ 0.467 µM) |
| C=C(C(=O)OC)[C@@H]1CC[C@@](C)(O)[C@@H]2CC[C@@](C)(O2)[C@@H](OC(C)=O)C/C=C(\C)[C@H](O)C1 [DENDRONPHOLIDE P] | > 10 µg/mL |
| C=C1C(=O)O[C@]2(C)CC[C@@H]1C[C@@H](O)/C(C)=C/C/C=C(\C)CC[C@@H]2OC(C)=O [DENDRONPHOLIDE B] | > 10 µg/mL |
| C=C1C(=O)O[C@]2(C)CC[C@@H]1C[C@@H](OC(C)=O)[C@@]1(C)CC[C@H](O1)[C@@](C)(O)CC[C@@H]2OC(C)=O [DENDRONPHOLIDE Q] | > 10 µg/mL |
| C=C(C(=O)OCC)[C@@H]1CC[C@@](C)(O)[C@@H]2CC[C@@](C)(O2)[C@@H](OC(C)=O)C/C=C(\C)[C@H](O)C1 [DENDRONPHOLIDE O] | > 10 µg/mL |
| C=C1C(=O)O[C@]2(C)CC[C@@H]1C[C@H](O)/C(C)=C/C/C=C(\C)CC[C@@H]2O | > 10 µg/mL |
| C=C(C(=O)O)[C@@H]1CC[C@@](C)(O)[C@@H]2CC[C@@](C)(O2)[C@@H](OC(C)=O)CC[C@](C)(O)[C@H](O)C1 [DENDRONPHOLIDE I] | > 10 µg/mL |
| C=C1C(=O)O[C@]2(C)CC[C@@H]1C[C@H](O)/C(C)=C/C/C=C(\C)CC[C@@H]2OC(C)=O [DENDRONPHOLIDE A] | > 10 µg/mL |
| C=C(C(=O)O)[C@@H]1CC[C@@](C)(O)[C@@H]2CC[C@@](C)(O2)[C@@H](OC(C)=O)CC[C@](C)(OC)[C@H](O)C1 [DENDRONPHOLIDE K] | > 10 µg/mL |
| C=C(C(=O)O)[C@@H]1CC[C@@](C)(O)[C@@H](OC(C)=O)CCC(=C)[C@@H]2CC[C@@](C)(O2)[C@H](O)C1 [DENDRONPHOLIDE R] | > 10 µg/mL |
| C=C(C(=O)OC)[C@@H]1CC[C@@](C)(O)[C@@H]2CC[C@@](C)(O2)[C@@H](OC(C)=O)CC[C@]2(C)O[C@H]2C1 [DENDRONPHOLIDE G] | 0.02 µg/mL (≈ 0.0471 µM) |
